ChEMBL document CHEMBL1138863, “Synthesis, in vitro antiviral evaluation, and stability studies of novel alpha-borano-nucleotide analogues of 9-[2-(phosphonomethoxy)ethyl]adenine and (R)-9-[2-(phosphonomethoxy)propyl]adenine” (J Med Chem, 2006)

Key:
[1] = system: Human immunodeficiency virus 1; assay: Antiviral activity against HIV1 in MAGI-CCR5 cells; assay type: functional, organism-based; settings: Human immunodeficiency virus 1, MAGI-CCR5
Hepatitis C virus = assay: Antiviral activity against HCV in Huh5-2 cells by subgenomic replicon assay; assay type: functional, organism-based, Hepacivirus hominis; settings: Huh-5-2
Summary of the method: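 Huh-5-2 cells bearing HCV genotype 1b subgenomic replicon I389luc-ubi-neo/NS3-3'/5.1, seeded 7000 cells/well, adhered 24 h, then five 5-fold dilutions from 100 µM in medium lacking G418 for 72 h at 37 °C, 5% CO2. Interferon alfa 2a (500 IU) positive control. Firefly luciferase read as % of untreated cultures; EC50 calculated.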

Human alphaherpesvirus 1 [2] = assay: (§1) Antiviral activity against HSV1 KOS in HEL cells; assay type: functional, organism-based; settings: Human alphaherpesvirus 1, KOS
Human alphaherpesvirus 2 = assay: Antiviral activity against HSV2 in HEL cells; assay type: functional, organism-based; settings: Human alphaherpesvirus 2, HEL
Vaccinia virus = assay: Antiviral activity against vaccinia virus in HEL cells; assay type: functional, organism-based; settings: Orthopoxvirus vaccinia
[3] = system: Vesicular stomatitis virus; assay: Antiviral activity against vesicular somatitis virus in HEL cells; assay type: functional, organism-based
Coxsackievirus B4 = assay: Antiviral activity against Coxsackie B4 virus in HeLa cells; assay type: functional, organism-based; settings: Enterovirus B
[4] = system: Respiratory syncytial virus; assay: Antiviral activity against RSV in HeLa cells; assay type: functional, organism-based; settings: human respiratory syncytial virus
[5] = Stability in culture medium (RPMI+FBS); assay type: physicochemical; settings: bovine
Summary of the method: (§2)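 Compound diluted to 0.1 mM final in RPMI 1640 or culture medium (RPMI 1640 + 10% heat-inactivated FCS), incubated 37 °C; aliquots frozen at -80 °C and analysed by on-line cleaning HPLC (C18, TEAB/acetonitrile gradient, 260 nm); half-lives calculated.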

[6] = Stability in CEM-SS cell extracts; assay type: physicochemical, cell-based; settings: human
Summary of the method: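 CEM-SS cells were washed in PBS, resuspended at 30 × 10^6 cells/mL in 10 mM Tris-HCl, 140 mM KCl (pH 7.4), sonicated and cleared at 10 000g. The supernatant (soluble protein 3 mg/mL) was spiked to a final 0.1 mM compound and incubated at 37 °C. Samples were drawn over time, frozen at -80 °C, and analysed by on-line cleaning reverse-phase HPLC (TEAB gradient, 260 nm). Half-life was calculated.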

Human alphaherpesvirus 1 [7] = assay: as §1; assay type: functional, organism-based; settings: Human alphaherpesvirus 1, KOS; remark: listed apart in the source
[8] = Cytotoxicity against HEL cells; assay type: cell-based; settings: human
Human respirovirus 3 = assay: Antiviral activity against para influenza 3 virus in Vero cells; assay type: functional, organism-based; settings: Human respirovirus 3, Vero
[9] = system: Mammalian orthoreovirus 1; assay: Antiviral activity against reovirus 1 in Vero cells; assay type: functional, organism-based; settings: Mammalian orthoreovirus 1, Vero
Sindbis virus = assay: Antiviral activity against Sindbis virus in Vero cells; assay type: functional, organism-based
Punta Toro virus = assay: Antiviral activity against Punta Toro virus in Vero cells; assay type: functional, organism-based
[10] = Cytotoxicity against MAGI-CCR5 cells; assay type: cell-based; settings: human
Summary of the method: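 MAGI-CCR5 cells (10^4 cells/well) were exposed to 0-400 µM compound, 4 h before mock/HIV-1 spinoculation and then throughout a 2-day culture. CC50 is the concentration inhibiting cell proliferation by 50%.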

[11] = Cytotoxicity against Huh5-2 cells; assay type: cell-based, Huh-5-2; settings: human
Summary of the method: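 Parallel Huh-5-2 cultures (7000 cells/well) given five 5-fold compound dilutions from 100 µM without G418; proliferation measured 3 days after addition by MTS bioreduction to formazan, read in a plate reader.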

[12] = Cytotoxicity against Vero cells; assay type: cell-based; settings: chlorocebus sabaeus
[13] = Cytotoxicity against HeLa cells; assay type: cell-based; settings: human
[14] = Stability in pH 1.2 buffer at 37 degC after 72 hrs; assay type: physicochemical; settings: pH 1.2, 72 h
Summary of the method: (§3)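 Compound at 0.1 mM final in buffer (pH 1.2, 5.2, 7.4, 8.1, 9.0 or 11.5) at 37 °C up to 72 h; aliquots frozen at -80 °C, analysed by reverse-phase HPLC (TEAB/acetonitrile gradient, 260 nm); "stable" = less than 5% decomposition after 72 h.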

[15] = Stability in pH 5.2 buffer at 37 degC after 72 hrs; assay type: physicochemical; settings: pH 5.2, 72 h; summary of the method: as §3
[16] = Stability in pH 7.4 buffer at 37 degC after 72 hrs; assay type: physicochemical; settings: pH 7.4, 72 h; summary of the method: as §3
[17] = Stability in pH 8.1 buffer at 37 degC after 72 hrs; assay type: physicochemical; settings: pH 8.1, 72 h; summary of the method: as §3
[18] = Stability in pH 9.0 buffer at 37 degC after 72 hrs; assay type: physicochemical; settings: pH 9, 72 h; summary of the method: as §3
[19] = Stability in pH 11.5 buffer at 37 degC after 72 hrs; assay type: physicochemical; settings: pH 11.5, 72 h; summary of the method: as §3
[20] = Stability in RPMI-1640 medium; assay type: ADME; summary of the method: as §2

Nc1ncnc2c1ncn2CCOC[PH](=O)O
120 µM: EC50 (Human alphaherpesvirus 2) | EC50 (Human alphaherpesvirus 1 [7])
> 200 µM: EC50 (Human alphaherpesvirus 1 [2]) | EC50 (Vaccinia virus) | EC50 [3] | EC50 (Coxsackievirus B4) | EC50 [4] | CC50 [8] | EC50 (Human respirovirus 3) | EC50 [9] | EC50 (Sindbis virus) | EC50 (Punta Toro virus) | CC50 [11] | CC50 [12] | CC50 [13]
> 72 h: half-life [5] | half-life [6] | half-life [20]
> 33 µM: EC50 (Hepatitis C virus)
Stable: Stability [14] | Stability [15] | Stability [16] | Stability [17] | Stability [18] | Stability [19]
> 400 µM: EC50 [1] | CC50 [10]

BP(=O)(O)COCCn1cnc2c(N)ncnc21
Stable: Stability [14] | Stability [15] | Stability [16] | Stability [17] | Stability [18] | Stability [19]
> 33 µM: EC50 (Hepatitis C virus)
5.3 h: half-life [5]
> 72 h: half-life [20]
48 h: half-life [6]
> 200 µM: EC50 (Human alphaherpesvirus 1 [2]) | EC50 (Human alphaherpesvirus 2) | EC50 (Coxsackievirus B4) | EC50 [4] | EC50 (Human alphaherpesvirus 1 [7]) | CC50 [8] | EC50 [9] | EC50 (Sindbis virus) | EC50 (Punta Toro virus) | CC50 [11] | CC50 [12] | CC50 [13]
> 400 µM: EC50 [1] | CC50 [10]

BP(=O)(O)CO[C@H](C)Cn1cnc2c(N)ncnc21
> 200 µM: EC50 (Human alphaherpesvirus 1 [2]) | EC50 (Human alphaherpesvirus 2) | EC50 (Coxsackievirus B4) | EC50 [4] | CC50 [8] | EC50 [9] | EC50 (Sindbis virus) | EC50 (Punta Toro virus) | CC50 [11] | CC50 [12] | CC50 [13]
1.3 h: half-life [5]
120 µM: EC50 (Human alphaherpesvirus 1 [7])
24 h: half-life [6]
Stable: Stability [14] | Stability [15] | Stability [16] | Stability [17] | Stability [18] | Stability [19]
> 33 µM: EC50 (Hepatitis C virus)
> 400 µM: EC50 [1] | CC50 [10]
> 72 h: half-life [20]

C[C@H](Cn1cnc2c(N)ncnc21)OC[PH](=O)O
> 72 h: half-life [5] | half-life [20]
> 400 µM: EC50 [1] | CC50 [10]
Stable: Stability [14] | Stability [15] | Stability [16] | Stability [17] | Stability [18] | Stability [19]
> 33 µM: EC50 (Hepatitis C virus)
> 200 µM: EC50 (Human alphaherpesvirus 1 [2]) | EC50 (Human alphaherpesvirus 2) | EC50 (Vaccinia virus) | EC50 [3] | EC50 (Coxsackievirus B4) | EC50 [4] | EC50 (Human alphaherpesvirus 1 [7]) | CC50 [8] | EC50 (Human respirovirus 3) | EC50 [9] | EC50 (Sindbis virus) | EC50 (Punta Toro virus) | CC50 [11] | CC50 [12] | CC50 [13]

Nc1ncnc2c1ncn2C[C@H](O)CO [(S)-DHPA]
> 500 µM: EC50 (Coxsackievirus B4) | EC50 [4] | EC50 (Human respirovirus 3) | EC50 [9] | EC50 (Sindbis virus) | EC50 (Punta Toro virus) | CC50 [12] | CC50 [13]

Nc1nc2c(ncn2COCCO)c(=O)[nH]1 [ACYCLOVIR]
300 µM: EC50 (Vaccinia virus)
12 µM: EC50 (Human alphaherpesvirus 1 [7])
> 500 µM: EC50 [3] | CC50 [8]
0.48 µM: EC50 (Human alphaherpesvirus 1 [2]) | EC50 (Human alphaherpesvirus 2)

Nc1ncnc2c1ncn2CCOCP(=O)(O)O [ADEFOVIR]
> 400 µM: CC50 [10]
5.04 µM: EC50 [1]
Stable: Stability [14] | Stability [15] | Stability [16] | Stability [17] | Stability [18] | Stability [19]
> 72 h: half-life [5] | half-life [6] | half-life [20]

O=c1[nH]c(=O)n([C@H]2C[C@H](O)[C@@H](CO)O2)cc1/C=C/Br [BRIVUDINE]
2.4 µM: EC50 (Vaccinia virus)
0.096 µM: EC50 (Human alphaherpesvirus 1 [2])
300 µM: EC50 (Human alphaherpesvirus 2) | EC50 (Human alphaherpesvirus 1 [7])
> 500 µM: EC50 [3] | EC50 (Coxsackievirus B4) | EC50 [4] | CC50 [8] | EC50 (Human respirovirus 3) | EC50 [9] | EC50 (Sindbis virus) | EC50 (Punta Toro virus) | CC50 [12] | CC50 [13]

Nc1nc2c(ncn2COC(CO)CO)c(=O)[nH]1 [GANCICLOVIR]
0.019 µM: EC50 (Human alphaherpesvirus 1 [2])
0.032 µM: EC50 (Human alphaherpesvirus 2)
0.48 µM: EC50 (Human alphaherpesvirus 1 [7])
> 100 µM: EC50 (Vaccinia virus) | EC50 [3] | CC50 [8]

NC(=O)c1ncn([C@@H]2O[C@H](CO)[C@@H](O)[C@H]2O)n1 [RIBAVIRIN]
100 µM: EC50 (Vaccinia virus) | EC50 [9] | EC50 (Punta Toro virus)
12 µM: EC50 [4]
300 µM: EC50 (Human alphaherpesvirus 1 [2]) | EC50 (Human respirovirus 3)
> 500 µM: EC50 (Human alphaherpesvirus 2) | EC50 [3] | EC50 (Coxsackievirus B4) | EC50 (Human alphaherpesvirus 1 [7]) | CC50 [8] | EC50 (Sindbis virus) | CC50 [12] | CC50 [13]

Cc1cn([C@H]2C=C[C@@H](CO)O2)c(=O)[nH]c1=O [STAVUDINE]
> 400 µM: CC50 [10]
0.062 µM: EC50 [1]

C[C@H](Cn1cnc2c(N)ncnc21)OCP(=O)(O)O [TENOFOVIR ANHYDROUS]
0.35 µM: EC50 [1]
Stable: Stability [14] | Stability [15] | Stability [16] | Stability [17] | Stability [18] | Stability [19]
> 72 h: half-life [5] | half-life [6] | half-life [20]
> 400 µM: CC50 [10]

Cc1cn([C@H]2C[C@H](N=[N+]=[N-])[C@@H](CO)O2)c(=O)[nH]c1=O [ZIDOVUDINE]
> 400 µM: CC50 [10]
0.025 µM: EC50 [1]
